The subject of one assay is Leukemia cell. Kind of assay: Anticancer activity in patient with chronic lymphocytic leukemia. It counts as functional. The settings on record: Homo sapiens, read-out: LC50 (the source's name).
Assay [1] can be described thus: Cytotoxicity against human lung cancer cells. Format: functional. As to conditions: Cancer cell lines, read-out: ED50 (the source's name).
Assay [2] can be described thus: Cytotoxicity against human breast cancer cells. It counts as functional. The settings on record: Cancer cell lines, read-out: ED50 (the source's name).
The nature of assay [3]: Cytotoxicity against human colon cancer cells. As to conditions: Cancer cell lines. It counts as functional, cell-based.
For the next assay, the system named is A549. Kind of assay: Cytotoxicity against human A549 cells. It counts as functional, cell-based.
The next assay is filed under the species Oryctolagus cuniculus. The assay can be described thus: Inhibition of translation in rabbit reticulocyte lysate by luciferase assay. Format: functional. Put shortly:
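Cell-free translation in rabbit reticulocyte lysate, final KCl 135 mM, programmed with 8 μg/mL capped FF/HCV/Ren bicistronic mRNA. Firefly and Renilla luciferase activities were the read-out.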

The source made the active and inactive calls. The calls are words filed in the database; no cut-off is given here.

This is an account of results in ChEMBL document CHEMBL2086376, “Total synthesis of 2''',5'''-diepisilvestrol and its C1''' epimer: key structure activity relationships at C1''' and C2'''” (J Nat Prod, 2012).

For `COC(=O)[C@H]1[C@@H](O)[C@@]2(O)c3c(OC)cc(O[C@@H]4O[C@@H]([C@H](O)CO)CO[C@H]4OC)cc3O[C@@]2(c2ccc(OC)cc2)[C@@H]1c1ccccc1` [SILVESTROL], the CC50 in the assay with Leukemia cell stood at 6.9 nM. In addition, the EC50 in assay [1] was 1.2 nM; in assay [2], 1.5 nM.

As for `COC(=O)[C@H]1[C@@H](O)[C@@]2(O)c3c(OC)cc(O[C@@H]4O[C@@H]([C@@H](O)CO)CO[C@H]4OC)cc3O[C@@]2(c2ccccc2)[C@@H]1c1ccccc1`, the IC50 in assay [3] amounted to 10 nM; with A549, 130 nM.

For the molecule `COC(=O)[C@H]1[C@@H](O)[C@@]2(O)c3c(OC)cc(O[C@@H]4O[C@@H]([C@@H](O)CO)CO[C@@H]4OC)cc3O[C@@]2(c2ccc(OC)cc2)[C@@H]1c1ccccc1`, in the assay listed under Oryctolagus cuniculus, the inhibition result was “Active”.

Take `COC(=O)[C@H]1[C@@H](O)[C@@]2(O)c3c(OC)cc(O[C@H]4O[C@@H]([C@@H](O)CO)CO[C@@H]4OC)cc3O[C@@]2(c2ccc(OC)cc2)[C@@H]1c1ccccc1`: the inhibition result in the assay listed under Oryctolagus cuniculus was “inactive”.

As for `COC(=O)[C@H]1[C@@H](O)[C@@]2(O)c3c(OC)cc(O[C@@H]4O[C@@H]([C@H](O)CO)CO[C@@H]4OC)cc3O[C@@]2(c2ccc(OC)cc2)[C@@H]1c1ccccc1`, the inhibition entry in the assay filed under Oryctolagus cuniculus is “Active”. Also, the EC50 in assay [1] was determined as 1.2 nM; in assay [2], 1.5 nM.

As usually defined, the IC50 is the concentration at which inhibition is half-maximal.
